ChEMBL document CHEMBL1135929, “Investigation of potential bioisosteric replacements for the carboxyl groups of peptidomimetic inhibitors of protein tyrosine phosphatase 1B: identification of a tetrazole-containing inhibitor with cellular activity” (J Med Chem, 2002)

What was measured:
[1] = target: Receptor-type tyrosine-protein phosphatase F (Homo sapiens) (UniProt P10586); assay: Percent inhibition against Protein-tyrosine phosphatase Lar at 100 uM
Outline: (§1)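 For specificity screening, recombinant purified LAR and SHP-2 were each tested with compound at 100 µM, reported as % inhibition.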

[2] = target: T1, Tyrosine-protein phosphatase non-receptor type 1 (Homo sapiens) (UniProt P18031); assay: Percent inhibition against Protein-tyrosine phosphatase 1B at a 1 uM concentration
T1 sequence (whole entry): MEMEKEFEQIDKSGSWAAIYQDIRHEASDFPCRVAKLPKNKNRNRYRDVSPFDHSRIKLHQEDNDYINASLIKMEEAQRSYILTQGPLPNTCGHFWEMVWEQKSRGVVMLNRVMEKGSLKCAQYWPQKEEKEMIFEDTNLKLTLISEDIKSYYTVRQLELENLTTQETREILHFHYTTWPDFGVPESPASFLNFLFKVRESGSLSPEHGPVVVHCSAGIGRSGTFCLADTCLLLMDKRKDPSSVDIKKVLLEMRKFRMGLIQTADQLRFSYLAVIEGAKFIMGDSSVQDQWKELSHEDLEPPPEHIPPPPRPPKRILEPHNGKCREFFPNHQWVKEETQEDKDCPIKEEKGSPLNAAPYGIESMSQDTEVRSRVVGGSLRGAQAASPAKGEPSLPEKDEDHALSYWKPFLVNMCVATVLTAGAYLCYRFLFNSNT

[3] = target: T1, Tyrosine-protein phosphatase non-receptor type 1 (Homo sapiens); assay: Percent inhibition against Protein-tyrosine phosphatase 1B at a 100 uM concentration
Outline: (§2)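 PTP1B inhibition was read as pNPP hydrolysis, with compound at a single fixed concentration and activity given as % inhibition. Some entries were measured on PTP1, the rat homologue of PTP1B.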

[4] = target: T1, Tyrosine-protein phosphatase non-receptor type 1 (Homo sapiens); assay: Percent inhibition against Protein-tyrosine phosphatase 1B at a 10 uM concentration
[5] = target: T2, Tyrosine-protein phosphatase non-receptor type 11 (Homo sapiens) (UniProt Q06124); assay: Percent inhibition against Tyrosine phosphatase SHP2 at 100 uM; outline: as §1
T2 sequence (whole entry): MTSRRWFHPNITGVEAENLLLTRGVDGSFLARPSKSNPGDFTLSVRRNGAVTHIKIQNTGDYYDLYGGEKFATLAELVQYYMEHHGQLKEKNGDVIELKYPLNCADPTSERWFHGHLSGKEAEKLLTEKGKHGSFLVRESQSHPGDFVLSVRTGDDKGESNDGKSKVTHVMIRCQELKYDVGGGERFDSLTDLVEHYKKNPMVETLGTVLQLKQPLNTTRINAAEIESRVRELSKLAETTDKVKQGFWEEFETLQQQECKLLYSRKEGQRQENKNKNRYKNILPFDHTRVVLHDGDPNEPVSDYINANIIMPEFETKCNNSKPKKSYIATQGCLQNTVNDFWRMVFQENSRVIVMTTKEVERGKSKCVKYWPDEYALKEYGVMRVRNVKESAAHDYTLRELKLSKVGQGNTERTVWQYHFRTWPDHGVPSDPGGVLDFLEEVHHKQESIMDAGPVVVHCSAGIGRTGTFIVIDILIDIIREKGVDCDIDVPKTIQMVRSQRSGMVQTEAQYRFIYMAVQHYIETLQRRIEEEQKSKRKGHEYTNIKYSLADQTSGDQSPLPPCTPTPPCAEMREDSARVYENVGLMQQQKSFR

[6] = target: T3, Tyrosine-protein phosphatase non-receptor type 1 (Homo sapiens, UniProt P18031); assay: Inhibition constant of compound against Protein-tyrosine phosphatase 1B
T3 sequence (P18031 whole entry): T1 sequence (whole entry)

[7] = target: T3, Tyrosine-protein phosphatase non-receptor type 1; assay: Inhibitory constant against Protein-tyrosine phosphatase 1B
Outline: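 Competitive inhibition of PTP1B was measured with pNPP as substrate. V vs S data were collected at various inhibitor concentrations, and Ki was computed by the Cornish-Bowden direct linear method.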

Rattus norvegicus [8] = species on record: Rattus norvegicus; assay: Effect of compound (100 µM) on insulin (10 nM)-stimulated 2-deoxyglucose (2-DOG) uptake into L6 myocytes
Rattus norvegicus [9] = species on record: Rattus norvegicus; assay: Effect on basal uptake without insulin into intact cells (L6 myocytes), to that of control cells; assay type: functional, cell-based
[10] = target: Receptor-type tyrosine-protein phosphatase F (Homo sapiens) (UniProt P10586); assay: Percent inhibition of compound against Protein-tyrosine phosphatase Lar at 100 uM; outline: as §1
[11] = target: T4, Tyrosine-protein phosphatase non-receptor type 1 (Rattus norvegicus) (UniProt P20417); assay: Percent inhibition of compound against Protein-tyrosine phosphatase 1B at a 100 uM concentration; outline: as §2
T4 sequence (whole entry): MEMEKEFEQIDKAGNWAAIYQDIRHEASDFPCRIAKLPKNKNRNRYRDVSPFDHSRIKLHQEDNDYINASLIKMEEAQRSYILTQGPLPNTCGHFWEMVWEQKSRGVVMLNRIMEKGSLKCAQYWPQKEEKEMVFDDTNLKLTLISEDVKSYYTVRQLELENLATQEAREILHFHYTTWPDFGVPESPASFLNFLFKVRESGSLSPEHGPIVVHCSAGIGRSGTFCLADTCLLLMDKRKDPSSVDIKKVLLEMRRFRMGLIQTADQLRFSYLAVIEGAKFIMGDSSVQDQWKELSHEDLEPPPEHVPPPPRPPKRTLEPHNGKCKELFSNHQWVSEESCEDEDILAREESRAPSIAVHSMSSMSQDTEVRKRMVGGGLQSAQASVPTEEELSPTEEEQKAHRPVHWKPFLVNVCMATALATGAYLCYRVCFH

[12] = target: Tyrosine-protein phosphatase non-receptor type 11 (SHP-2) (Homo sapiens) (UniProt Q06124); assay: Percent inhibition of compound against Tyrosine phosphatase SHP2 at 100 uM

Receptor-type tyrosine-protein phosphatase F (Homo sapiens), sequence (P10586 whole entry): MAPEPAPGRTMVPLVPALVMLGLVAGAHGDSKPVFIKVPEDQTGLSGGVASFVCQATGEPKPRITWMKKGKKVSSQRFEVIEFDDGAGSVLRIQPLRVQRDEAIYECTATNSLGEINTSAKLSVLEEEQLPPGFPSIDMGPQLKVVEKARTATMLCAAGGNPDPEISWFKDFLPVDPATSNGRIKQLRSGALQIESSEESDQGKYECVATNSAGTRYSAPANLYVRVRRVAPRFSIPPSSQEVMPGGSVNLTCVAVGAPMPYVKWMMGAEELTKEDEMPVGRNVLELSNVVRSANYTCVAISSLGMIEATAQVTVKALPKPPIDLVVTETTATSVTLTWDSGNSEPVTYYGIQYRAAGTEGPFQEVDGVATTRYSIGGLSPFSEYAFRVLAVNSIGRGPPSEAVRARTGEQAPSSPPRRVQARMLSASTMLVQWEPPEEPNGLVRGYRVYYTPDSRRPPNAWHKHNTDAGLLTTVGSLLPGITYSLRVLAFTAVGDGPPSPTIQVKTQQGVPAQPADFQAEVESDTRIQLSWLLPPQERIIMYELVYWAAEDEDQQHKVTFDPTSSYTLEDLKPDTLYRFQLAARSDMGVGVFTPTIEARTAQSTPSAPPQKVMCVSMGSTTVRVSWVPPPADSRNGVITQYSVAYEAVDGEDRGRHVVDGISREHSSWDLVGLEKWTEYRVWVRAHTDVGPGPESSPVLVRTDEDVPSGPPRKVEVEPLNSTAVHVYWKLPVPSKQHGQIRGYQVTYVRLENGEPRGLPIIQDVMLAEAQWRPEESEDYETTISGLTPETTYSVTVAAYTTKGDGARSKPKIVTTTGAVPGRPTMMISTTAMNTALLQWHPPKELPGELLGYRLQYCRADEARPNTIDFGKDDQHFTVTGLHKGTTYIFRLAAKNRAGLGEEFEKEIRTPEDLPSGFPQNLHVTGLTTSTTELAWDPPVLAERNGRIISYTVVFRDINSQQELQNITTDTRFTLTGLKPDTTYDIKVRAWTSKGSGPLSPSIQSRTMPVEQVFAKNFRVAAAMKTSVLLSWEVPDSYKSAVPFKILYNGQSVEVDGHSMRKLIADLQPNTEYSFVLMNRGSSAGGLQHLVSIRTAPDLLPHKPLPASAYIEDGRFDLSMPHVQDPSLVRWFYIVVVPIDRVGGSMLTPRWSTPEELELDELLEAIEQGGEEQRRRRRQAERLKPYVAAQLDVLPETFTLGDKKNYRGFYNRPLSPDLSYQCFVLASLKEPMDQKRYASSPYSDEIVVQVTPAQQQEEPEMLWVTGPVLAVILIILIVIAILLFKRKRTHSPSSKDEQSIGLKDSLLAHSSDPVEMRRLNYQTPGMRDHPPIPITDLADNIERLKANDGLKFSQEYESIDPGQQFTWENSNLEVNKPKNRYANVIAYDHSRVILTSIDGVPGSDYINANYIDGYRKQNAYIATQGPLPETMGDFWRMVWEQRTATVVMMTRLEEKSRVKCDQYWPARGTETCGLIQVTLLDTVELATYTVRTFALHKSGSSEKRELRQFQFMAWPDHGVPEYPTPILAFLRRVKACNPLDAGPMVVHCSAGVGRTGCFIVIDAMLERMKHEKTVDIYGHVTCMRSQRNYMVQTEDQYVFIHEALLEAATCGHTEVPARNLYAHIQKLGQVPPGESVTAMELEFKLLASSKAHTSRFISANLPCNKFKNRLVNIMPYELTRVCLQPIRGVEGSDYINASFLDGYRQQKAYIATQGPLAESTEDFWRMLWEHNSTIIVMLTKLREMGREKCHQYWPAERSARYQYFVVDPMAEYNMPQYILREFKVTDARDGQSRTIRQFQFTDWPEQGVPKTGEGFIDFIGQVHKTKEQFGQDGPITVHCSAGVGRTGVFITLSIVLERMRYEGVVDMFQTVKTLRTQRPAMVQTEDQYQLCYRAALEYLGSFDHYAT

| Structure (SMILES) | inhibition [1] | inhibition [2] | inhibition [3] | inhibition [4] | inhibition [5] | Ki [6] | Ki [7] | inhibition [10] | inhibition [11] | inhibition [12] | Uptake (Rattus norvegicus [8]) | Uptake (Rattus norvegicus [9]) |
| --- | --- | --- | --- | --- | --- | --- | --- | --- | --- | --- | --- | --- |
| CCCCCNC(=O)[C@H](Cc1ccc(OCC(=O)NO)c(C(=O)O)c1)NC(=O)[C@H](Cc1ccccc1)NC(=O)OC(C)(C)C | 1% | 6% | 30% | 8% | 4% | – | – | – | – | – | – | – |
| CCCCCNC(=O)[C@H](Cc1ccc(OCC(=O)OC)c(C(=O)O)c1)NC(=O)[C@H](Cc1ccccc1)NC(=O)OC(C)(C)C | 0% | 3% | 25% | 5% | 0% | – | – | – | – | – | – | – |
| CCCCCNC(=O)C(Cc1ccc(OCC(=O)O)c(C(=O)O)c1)NC(=O)CCC(=O)O (stereo unspecified) | 0% | – | – | – | 5% | 6500 nM | – | – | – | – | – | – |
| CCCCCNC(=O)C(Cc1ccc(OCC(=O)O)c(C#N)c1)NC(=O)CCC(=O)O (stereo unspecified) | 0% | – | 4% | – | 0% | – | – | – | – | – | – | – |
| CCCCCNC(=O)[C@H](Cc1ccc(OCC(N)=O)c(C(=O)O)c1)NC(=O)[C@H](Cc1ccccc1)NC(=O)OC(C)(C)C | 0% | 0% | 0% | 0% | 0% | – | – | – | – | – | – | – |
| CCCCCNC(=O)C(Cc1ccc(OCCO)c(C(=O)O)c1)NC(=O)CCC(=O)O (stereo unspecified) | 0% | – | 4% | – | 0% | – | – | – | – | – | – | – |
| CCCCCNC(=O)C(Cc1ccc2c(c1)OCCOC2=O)NC(=O)CCC(=O)O (stereo unspecified) | 0% | – | 1% | – | 0% | – | – | – | – | – | – | – |
| CCCCCNC(=O)C(Cc1ccc(OCC(=O)O)c(C(C)=O)c1)NC(=O)CCC(=O)O (stereo unspecified) | – | – | – | – | – | – | – | -2% | 8% | 1% | – | – |
| CCCCCNC(=O)C(Cc1ccc(OCC#N)c(C(=O)O)c1)NC(=O)CCC(=O)O (stereo unspecified) | 0% | – | 3% | – | 0% | – | – | – | – | – | – | – |
| CCCCCNC(=O)[C@H](Cc1ccc(OCc2nn[nH]n2)c(C(=O)O)c1)NC(=O)[C@H](Cc1ccccc1)NC(=O)OC(C)(C)C | 0% | 1% | 17% | 3% | 5% | – | – | – | – | – | – | – |

Continued, in another order:

| inhibition [1] | inhibition [2] | inhibition [3] | inhibition [4] | inhibition [5] | Ki [6] | Ki [7] | inhibition [10] | inhibition [11] | inhibition [12] | Structure (SMILES) | Uptake (Rattus norvegicus [8]) | Uptake (Rattus norvegicus [9]) |
| --- | --- | --- | --- | --- | --- | --- | --- | --- | --- | --- | --- | --- |
| 1% | 1% | 16% | 3% | 1% | – | – | – | – | – | CCCCCNC(=O)[C@H](Cc1ccc(OCC(=O)O)c(C#CC(=O)O)c1)NC(=O)[C@H](Cc1ccccc1)NC(=O)OC(C)(C)C | – | – |
| 3% | 5% | 54% | 13% | 6% | – | – | – | – | – | CCCCCNC(=O)[C@H](Cc1ccc(OCC(=O)O)c(C(=O)NO)c1)NC(=O)[C@H](Cc1ccccc1)NC(=O)OC(C)(C)C | – | – |
| 0% | 30% | 97% | 78% | 2% | – | 2000 nM | – | – | – | CCCCCNC(=O)[C@H](Cc1ccc(OCC(=O)O)c(C(=O)O)c1)NC(=O)[C@H](Cc1ccccc1)NC(=O)OC(C)(C)C | – | – |
| 0% | 27% | 97% | 77% | 1% | – | 2000 nM | – | – | – | CCCCCNC(=O)[C@H](Cc1ccc(OCC(=O)O)c(-c2nn[nH]n2)c1)NC(=O)[C@H](Cc1ccccc1)NC(=O)OC(C)(C)C | 147% | 99% |
| 13% | 3% | 18% | 4% | 1% | – | – | – | – | – | CCCCCNC(=O)[C@H](Cc1ccc(OCC(=O)O)c(CCC(=O)O)c1)NC(=O)[C@H](Cc1ccccc1)NC(=O)OC(C)(C)C | – | – |
| 0% | 1% | 9% | 1% | – | – | – | – | – | – | CCCCCNC(=O)[C@H](Cc1ccc(OCC(=O)O)c(-c2cc(O)no2)c1)NC(=O)[C@H](Cc1ccccc1)NC(=O)OC(C)(C)C | – | – |
| 0% | 3% | 4% | 2% | 0% | – | – | – | – | – | CCCCCNC(=O)[C@H](Cc1ccc(OCC(=O)O)c(C(=O)OC)c1)NC(=O)[C@H](Cc1ccccc1)NC(=O)OC(C)(C)C | – | – |
